TRPC6 act = activators of mouse TRPC6 channel; actives 0.13% (n = 310,000); Q61143; B-score at 10 µM; HEK293-TRPC6 membrane potential dye fluorescence; active compounds read high;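 active = B-score of the integrated fluorescence ratio above library mean plus 3 SD, and starting fluorescence ratio within library mean plus 5 SD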;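 also: higher score means more depolarization so channel activation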
Target sequence (Q61143 whole entry, looked up): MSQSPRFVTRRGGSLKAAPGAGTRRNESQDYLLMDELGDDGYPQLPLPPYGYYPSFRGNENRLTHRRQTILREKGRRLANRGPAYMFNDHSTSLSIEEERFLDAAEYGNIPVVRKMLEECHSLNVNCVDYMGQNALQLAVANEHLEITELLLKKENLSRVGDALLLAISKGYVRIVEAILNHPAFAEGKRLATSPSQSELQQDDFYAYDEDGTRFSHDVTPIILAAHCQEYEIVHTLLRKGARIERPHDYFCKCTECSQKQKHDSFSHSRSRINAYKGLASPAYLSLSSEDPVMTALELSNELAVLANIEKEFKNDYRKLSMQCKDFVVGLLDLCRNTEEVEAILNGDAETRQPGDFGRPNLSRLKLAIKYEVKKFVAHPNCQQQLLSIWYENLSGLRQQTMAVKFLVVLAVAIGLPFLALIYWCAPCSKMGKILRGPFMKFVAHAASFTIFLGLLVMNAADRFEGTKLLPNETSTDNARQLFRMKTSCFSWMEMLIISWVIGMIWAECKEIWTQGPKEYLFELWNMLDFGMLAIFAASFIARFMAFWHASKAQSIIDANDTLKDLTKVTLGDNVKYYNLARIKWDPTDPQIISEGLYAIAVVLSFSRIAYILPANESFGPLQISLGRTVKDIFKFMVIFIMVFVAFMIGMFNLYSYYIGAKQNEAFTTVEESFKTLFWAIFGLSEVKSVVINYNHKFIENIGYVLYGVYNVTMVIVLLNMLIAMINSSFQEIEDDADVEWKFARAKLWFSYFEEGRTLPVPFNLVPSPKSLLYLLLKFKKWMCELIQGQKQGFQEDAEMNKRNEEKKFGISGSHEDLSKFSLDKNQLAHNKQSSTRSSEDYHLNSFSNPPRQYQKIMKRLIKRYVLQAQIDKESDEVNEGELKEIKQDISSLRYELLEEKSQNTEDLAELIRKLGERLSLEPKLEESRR
TRPC4 inh = blocks the mouse TRPC4 cation channel. actives 0.39% (n = 300,000). Q9QUQ5. B-score at 10 µM. HEK293 TRPC4beta/mu-opioid, DAMGO-evoked Fluo4 calcium flux; active compounds read low;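 active = B-score over 3 SD under the library average, no early fluorescence shift, positive overall ratio signal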
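Assay system – HEK293 line stably carrying TRPC4beta and mu-opioid receptor · Doses – single dose · Detection – Fluo4 calcium-dye fluorescence, kinetic read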
TRPC4 agonist = TRPC4 (mouse) channel activation | Q9QUQ5 | HEK293 TRPC4beta/mu-opioid, Fluo4 calcium fluorescence; active compounds read high | B-score at 10 µM | actives 0.49% (n = 310,000);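 active = B-score above 5 SD of library B-scores, and initial fluorescence ratio not above library mean plus 5 SD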;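 also: positive B-score marks a calcium rise read as TRPC4 activation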
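Incubation: 45 min room-temperature Fluo4 loading, 110 s read / System: HEK293 cells stably co-expressing mouse TRPC4beta and mu-opioid receptor / Signal: Fluo4 fluorescence, kinetic / Control set: buffer (low) and maximal DAMGO (high) / Measure: integrated baseline-normalised fluorescence ratio, converted to per-well B score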
TRPC4 potent = TRPC4 (mouse) allosteric potentiation; Q9QUQ5; B-score at 10 µM; HEK293 TRPC4beta/mu-opioid, DAMGO EC20, Fluo-4 Ca2+ flux; active compounds read high; actives 0.42% (n = 310,000);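 active = B-score of calcium response area above 5 SD of library B-scores, with initial fluorescence ratio within 5 SD of library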
TRPC6 inh = blocks the mouse TRPC6 cation channel | Q61143 | HEK293-TRPC6, membrane potential dye, ACh-evoked depolarization; active compounds read low | B-score at 10 µM | actives 1.1% (n = 310,000);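 active = B-score under library mean minus 3 SD, initial fluorescence not abnormally high, positive integrated signal ratio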;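 also: B-score derived from integrated fluorescence ratio over the kinetic read; more negative B-score means stronger inhibition of depolarization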
A number is an active result; 0 = inactive; - = not tested or not shown. Hits are enriched below; roughly 2.3% of the tested compounds scored in any of these assays.

SMILES | TRPC6 act | TRPC4 inh | TRPC4 agonist | TRPC4 potent | TRPC6 inh
CCN1CCN(c2ccc(S(=O)(=O)N3CCCCC3)cc2NC(=O)c2cccc(Cl)c2)CC1 | 0 | 0 | 45 | 18 | 0
CCOc1ccc(CNC(=O)Cn2ccc3cc(S(=O)(=O)N4CCCC4)ccc32)cc1 | 0 | 0 | 0 | 0 | 0
CCN(CC)CCN1C(=O)C2C(C(=O)Nc3cc(C)cc(C)c3)C3C=CC2(O3)C1C(=O)NC1CCCCC1 (stereo unspecified) | 0 | 0 | 47 | 0 | 0
CCc1ccc(N(C(=O)c2snc(C(N)=O)c2N)C(C(=O)NC2CCCC2)c2ccco2)cc1 (stereo unspecified) | 0 | 0 | 0 | 0 | 0
CCn1nc(C)c(CN2CCCC(C(=O)c3cccc(OC(C)C)c3)C2)c1C (stereo unspecified) | 0 | 0 | 0 | 0 | 0
CN1CCC(N(C)CC(C)(C)NS(=O)(=O)c2ccccc2)CC1 | 0 | 0 | 0 | 0 | 0
Cc1cc(NC(=O)CSCC(=O)OC(C)C(=O)N(C)Cc2ccccc2)no1 (stereo unspecified) | 0 | 0 | 0 | 0 | 0
Cc1cccn2c(=O)c(/C=C(\C#N)C(N)=O)c(N3CCN(c4ccccc4)CC3)nc12 | 0 | 0 | 0 | 12 | 0
CCc1nn(-c2ccccc2)c(N)c1-c1ccc(OC)c(OC)c1 | 0 | 0 | 0 | 0 | 0
COc1ccc(/C=C(\C#N)C(=O)N2CCOCC2)cc1Br | 0 | 0 | 0 | 14 | 0
Cc1noc2ncnc(Oc3ccc(F)cc3)c12 | 0 | 0 | 0 | 0 | 0
COc1ccc(CN2CCNC(=O)C2CC(=O)NCC2CCOCC2)cc1C (stereo unspecified) | 0 | 0 | 0 | 0 | 0
Cc1ncc(CN2CCC(CO)(CCc3ccccc3)CC2)s1 | 0 | 0 | 73 | 0 | 0
Cc1ccc2[nH]c(C(=O)NCCN3CCCC3)cc2c1 | 0 | 0 | 56 | 0 | 0
CCCOc1ccc(N2C(=O)CC(N3CCN(CCN=CC4C(=O)CC(C)(C)CC4=O)CC3)C2=O)cc1 (stereo unspecified) | 0 | 0 | 0 | 0 | 0
Cc1c(C(=O)c2ccc(Cl)cc2[N+](=O)[O-])c2ccccn2c1CCC#N | 0 | 0 | 0 | 14 | 0
CCCCn1c(NC(=O)C2CCCCC2)nc2ccccc21 | 0 | 0 | 0 | 13 | 0
CC(C)(C)C1CCc2c(sc(NC(=O)C3CC=CCC3C(=O)O)c2C#N)C1 (stereo unspecified) | 0 | -6 | 0 | 0 | 0
O=C1CN(C(=O)c2ccc(Br)o2)C(c2ccccc2)c2cc(Br)ccc2N1 (stereo unspecified) | 0 | 0 | 0 | 13 | 0
CCOC(=O)C1(C)/C(=N/Nc2ccc(Cl)cc2)C(=O)C(=O)N1c1ccccc1 (stereo unspecified) | 0 | 0 | 0 | 0 | 0
CC(=C1C(=O)c2ccccc2C1=O)N1CCN(C/C=C/c2ccccc2)CC1 | 0 | 0 | 49 | 0 | 0
O=C(/C=C/c1ccco1)Oc1cc(Br)cc(/C=N/NC(=O)c2ccccc2O)c1 | 0 | 0 | 0 | 12 | 0
O=C(CN1C(=O)CC(c2ccccc2)S(=O)(=O)c2ccccc21)N1CCCCC1 (stereo unspecified) | 0 | 0 | 0 | 0 | 0
CCC1CCCCN1CCN1C(=O)C2C(C(=O)Nc3ccc(OC)cc3)C3C=CC2(O3)C1C(=O)NC1CCCCC1 (stereo unspecified) | 0 | -6 | 0 | 0 | 0
O=c1c2ccc(Cl)cc2nc(-c2ccc([N+](=O)[O-])cc2)n1O | 0 | 0 | 63 | 0 | 0
SMILES | TRPC6 act | TRPC4 inh | TRPC4 agonist | TRPC4 potent | TRPC6 inh
CCO[C@@H]1OC(C(=O)NC2CC2)=C[C@H](c2ccc(C(F)(F)F)cc2)[C@H]1CCCO | 0 | 0 | 0 | 0 | 0
CC(=O)OCC1O[C@@H](O[C@@H]2C[C@H]3C(C)(C)[C@H](OC(C)=O)CC[C@]3(C)[C@H]3CC[C@]45C[C@]4(CC[C@H]5[C@@H](C)C[C@@H](O)[C@H](O)C(C)(C)O)[C@@]32C)[C@H](O)[C@@H](O)[C@@H]1O (stereo partly specified) | 0 | 0 | 110 | 0 | 0
Cc1cc(OCC(=O)NCCCN2CCOCC2)c2c(C)c(C)c(=O)oc2c1 | 0 | 0 | 0 | 0 | 0
COC(=O)c1ccc(N2CCN(C)CC2)c(NC(=O)c2cccs2)c1 | 0 | 0 | 142 | 0 | 0
O=C(NC1CCN(Cc2ccccc2)CC1)c1cccc(S(=O)(=O)Nc2ccc(Br)cc2)c1 | 0 | 0 | 0 | 0 | 0
CCOc1ccccc1NC(=O)c1nnn(CC(=O)Nc2cc(C)cc(C)c2)c1N | 0 | 0 | 0 | 0 | 0
Cc1cc(C)cc(N(CC(=O)Nc2ccc(C(F)(F)F)cc2)S(=O)(=O)c2c(C)[nH]c(=O)[nH]c2=O)c1 | 0 | 0 | 0 | 0 | 0
O=C(Nc1ccc2c(c1)CCCN2C(=O)c1cccs1)c1c(F)cccc1Cl | 0 | 0 | 0 | 0 | 0
Oc1ccc(CN2CCCCC2)nc1-c1ccccc1 | 0 | -6 | 0 | 0 | 0
Cc1cc(-c2cc(C(=O)Nc3ccccc3)on2)nc(NC2CCCC2)n1 | 0 | 0 | 0 | 0 | 0
CC1(C)CC(=O)c2cc(C(=O)NCc3ccco3)c(=O)n(-c3ccc(Cl)cc3)c2C1 | 0 | 0 | 121 | 0 | 0
CC(=O)N(CCC(Cc1ccccc1)c1ccc2c(c1)OCO2)Cc1ccccc1F (stereo unspecified) | 0 | 0 | 0 | 0 | 0
CC1C(O)=C(c2nc3ccccc3[nH]2)C(=N)N1c1ccccc1 (stereo unspecified) | 0 | 0 | 0 | 0 | 0
C=CCSc1nnc2n(-c3ccccc3OC)c(=O)c3c4c(sc3n12)CCC4 | 0 | -6 | 0 | 0 | 0
CCN1CC(CN(C)Cc2cn(-c3cccc(C)c3)nc2-c2cccc(F)c2)CC1=O (stereo unspecified) | 0 | 0 | 73 | 0 | 0
CCC(CC)C(=O)OCC(=O)Nc1cc(OC)c([N+](=O)[O-])cc1C | 0 | 0 | 0 | 0 | 0
CCOC(=O)c1ccc(NC(=O)NNC(=O)CCc2ccc(OC)cc2)cc1 | 0 | 0 | 0 | 0 | 0
Cc1ccc(C(=O)NNC(=S)NC(=O)c2ccccc2)cc1 | 0 | 0 | 218 | 0 | 0
Clc1cccc(OCCN2CCNCC2)c1 | 0 | 0 | 97 | 0 | 0
COC(=O)/C=C1\SC(=NC(=O)c2cccc(Cl)c2)NC1=O | 0 | -6 | 0 | 0 | 0
CCOc1cc(CNCCCN2CCOCC2)cc(Cl)c1OCC(=O)NC(C)(C)C | 0 | 0 | 0 | 0 | 0
Cc1csc2c(N3CCN(S(=O)(=O)c4ccc(Cl)cc4)CC3)ncnc12 | 0 | 0 | 0 | 10 | 0
O=C1CC(c2cccc([N+](=O)[O-])c2)c2ccc3ccccc3c2N1 (stereo unspecified) | 0 | 0 | 0 | 11 | 0
O=C(NC(=S)N1CCN(c2ccc([N+](=O)[O-])cc2Cl)CC1)c1ccco1 | 0 | 0 | 0 | 12 | 0
Cn1c(=O)n(C)c2cc([N+](=O)[O-])c(N3CCN(S(=O)(=O)c4ccc5ccccc5c4)CC3)cc21 | 0 | 0 | 0 | 0 | 0
CCCCN(CC)CCNC(=O)c1cc2c(-c3ccc(Cl)cc3)nn(C)c2s1 | 0 | 0 | 94 | 0 | 0
CCOc1cc(CNCCCN2CCOCC2)cc(Br)c1OCC(=O)Nc1cccc(C(F)(F)F)c1 | 0 | -6 | 0 | 0 | 0

High-throughput results (PubChem)
